We go through three compounds from ChEMBL document CHEMBL1138024, “Aryl urea analogs with broad-spectrum antibacterial activity” (Bioorg Med Chem Lett, 2004).

Holding throughout (format): functional
Assay [1] concerns Escherichia coli. Briefly: Minimum inhibitory concentration against Escherichia coli ATCC 25922; value ranges from 6-12 uM.
In assay [2] the test system is Staphylococcus aureus. In words: In vitro antibacterial activity against Staphylococcus aureus; value ranges from 3-6 uM.
The next assay deals with Pseudomonas aeruginosa. In words: Minimum inhibitory concentration against Pseudomonas aeruginosa ATCC 25416.
Assay [3] concerns Enterococcus faecium. Briefly: Minimum inhibitory concentration against Enterococcus faecium ATCC 6569; value ranges from 3-6 uM.
The test system of assay [4] is Staphylococcus aureus. In words: Minimum inhibitory concentration against Staphylococcus aureus ATCC 13709 (+4% BSA); value ranges from 50-100 uM. In short, it runs like this:
(§1)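 Same microdilution MIC against S. aureus ATCC 13709, but with 4% bovine serum albumin in the wells. Compound in 0.5% DMSO in water, inoculum about 10³–10⁴ CFU/well, duplicates. Growth was read as A595 after 20–24 h at 37°C against a compound-free control. MIC is reported as the range between full inhibition and viable growth.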

Assay [5] relates to Enterococcus faecalis. Briefly: Minimum inhibitory concentration against Enterococcus faecalis ATCC 29212; value ranges from 6-12 uM.
The next assay deals with Proteus vulgaris. In words: Minimum inhibitory concentration against Proteus vulgaris ATCC 8427; value ranges from 12-25 uM.
In assay [6] the test system is Staphylococcus aureus. In words: Minimum inhibitory concentration against Staphylococcus aureus ATCC 13709; value ranges from 3-6 uM.
Another assay relates to Streptococcus pyogenes. In words: Minimum inhibitory concentration against Streptococcus pyogenes ATCC 49399; value ranges from 3-6 uM.
Assay [7] has as its system Klebsiella pneumoniae. Briefly: Minimum inhibitory concentration against Klebsiella pneumoniae ATCC 13383; value ranges from 3-6 uM.
In assay [8] the test system is Enterococcus faecium. Briefly: Minimum inhibitory concentration against Enterococcus faecium ATCC 6569.
Assay [9] has as its system Klebsiella pneumoniae. In words: Minimum inhibitory concentration against Klebsiella pneumoniae ATCC 13383; value ranges from 6-12 uM.
The subject of assay [10] is Staphylococcus aureus. Briefly: Minimum inhibitory concentration against Staphylococcus aureus ATCC 13709 (+4% BSA); value ranges from 12-25 uM. A digest of the protocol: as §1
The test system of assay [11] is Enterococcus faecalis. Briefly: Minimum inhibitory concentration against Enterococcus faecalis ATCC 29212; value ranges from 3-6 uM.
The test system of assay [12] is Huh-7. Briefly: Cytotoxic concentration against Huh7 cells at 48 hours in MTT assay; value ranges from 12.5-25 uM. As to conditions: Homo sapiens, Huh-7, 48 h. (In general: Tetrazolium dyes change colour on reduction, which living cells bring about.)
The subject of assay [13] is Escherichia coli. Briefly: Minimum inhibitory concentration against Escherichia coli ATCC 25922; value ranges from 12-25 uM.
Assay [14] has as its system Staphylococcus aureus. In words: Minimum inhibitory concentration against Staphylococcus aureus ATCC 13709 (+4% BSA); value ranges from 25-50 uM. A digest of the protocol:
as §1

The subject of assay [15] is Huh-7. In words: Cytotoxic concentration against Huh7 cells at 48 hours in MTT assay; value ranges from 50-100 uM. The settings on record: Homo sapiens, Huh-7, 48 h.
Assay [16] concerns Enterococcus faecium. Briefly: Minimum inhibitory concentration against Enterococcus faecium ATCC 6569; value ranges from 6-12 uM.

The structures appear in SMILES notation. ≈ marks a conversion by molar mass, not a printed value. Where only a bound is given, the exact number is not on record here.

Broadly, the MIC is the lowest concentration found to suppress growth. A high value points to a less susceptible organism. In the case of `CC(C)(C)c1ccc(CNCCCNC(=O)Nc2ccc(C(F)(F)F)cc2)cc1`, the MIC against Escherichia coli [1] was 12 µM (≈ 4.89 µg/mL); in the assay with Staphylococcus aureus [2], 6 µM (≈ 2.44 µg/mL); in the assay with Pseudomonas aeruginosa, over 100 µM; against Enterococcus faecium [3], 6 µM (≈ 2.44 µg/mL); against Staphylococcus aureus [4], 100 µM (≈ 40.7 µg/mL); with Enterococcus faecalis [5], 12 µM (≈ 4.89 µg/mL). The MIC in the assay with Proteus vulgaris came to 25 µM (≈ 10.2 µg/mL); against Staphylococcus aureus [6] it was 6 µM (≈ 2.44 µg/mL); in the assay with Streptococcus pyogenes, 6 µM (≈ 2.44 µg/mL); against Klebsiella pneumoniae [7], 6 µM (≈ 2.44 µg/mL).
By CC50 is commonly meant the concentration that lowers cell viability or growth by half. Take `O=C(NCCCNCc1ccc(Oc2ccccc2)cc1)Nc1ccc(C(F)(F)F)cc1`: the MIC is 12 µM (≈ 5.32 µg/mL) in the assay with Escherichia coli [1]; 6 µM (≈ 2.66 µg/mL) against Staphylococcus aureus [2]; over 100 µM in the assay on Enterococcus faecium [8]; over 100 µM in the assay with Pseudomonas aeruginosa; 12 µM (≈ 5.32 µg/mL) in the assay on Klebsiella pneumoniae [9]; 25 µM (≈ 11.1 µg/mL) in the assay on Proteus vulgaris. In addition, the MIC was found to be 6 µM (≈ 2.66 µg/mL) in the assay with Staphylococcus aureus [6], 6 µM (≈ 2.66 µg/mL) in the assay on Streptococcus pyogenes, 25 µM (≈ 11.1 µg/mL) in the assay with Staphylococcus aureus [10] and 6 µM (≈ 2.66 µg/mL) against Enterococcus faecalis [11]. Besides, in the assay on Huh-7 [12], the CC50 came out at 25 µM.
Take `CCOc1c(Br)cc(Br)cc1CNCCCNC(=O)Nc1ccc(C(F)(F)F)cc1`: the MIC against Staphylococcus aureus [2] was 6 µM (≈ 3.32 µg/mL); against Pseudomonas aeruginosa it was over 100 µM; against Escherichia coli [13] it was 25 µM (≈ 13.8 µg/mL); in the assay on Enterococcus faecalis [5], 12 µM (≈ 6.64 µg/mL); against Proteus vulgaris it was 25 µM (≈ 13.8 µg/mL); against Staphylococcus aureus [6] it was 6 µM (≈ 3.32 µg/mL). Further, the minimum inhibitory concentration (MIC) in the assay on Streptococcus pyogenes worked out at 6 µM (≈ 3.32 µg/mL); against Staphylococcus aureus [14], 50 µM (≈ 27.7 µg/mL); against Klebsiella pneumoniae [7] it was 6 µM (≈ 3.32 µg/mL); with Enterococcus faecium [16], 12 µM (≈ 6.64 µg/mL). This compound gave a CC50 in the assay on Huh-7 [15] of 100 µM.
